# Compound activity: PubChem, several laboratories
# Only some compounds are listed: those with a hit (about 1.1% of all), similar ones and a draw of the others.
# Rad51 HR inh: Rad51 (human) homologous recombination inhibition. inhibition, % at 10 µM. Q06609. hit rate 0.085% among 200,000. AID 1385. hRad51 DNA strand exchange, fluorescence dequenching;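 active means inhibition above 40% at the single screening dose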;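 further: 0% = DMSO control wells and 100% = blanks with heterologous ssDNA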
# Target sequence (Q06609 whole entry, looked up): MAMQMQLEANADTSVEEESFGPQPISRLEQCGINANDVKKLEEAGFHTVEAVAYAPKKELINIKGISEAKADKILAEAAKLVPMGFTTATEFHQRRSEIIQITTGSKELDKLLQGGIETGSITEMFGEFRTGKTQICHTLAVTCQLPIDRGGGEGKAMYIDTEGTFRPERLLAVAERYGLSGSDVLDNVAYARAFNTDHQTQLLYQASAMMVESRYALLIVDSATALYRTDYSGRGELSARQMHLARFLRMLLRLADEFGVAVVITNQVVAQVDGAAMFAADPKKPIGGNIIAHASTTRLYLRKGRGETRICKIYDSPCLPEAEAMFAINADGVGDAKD
#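 System: human Rad51 nucleoprotein filaments preassembled on unlabelled ssDNA. Reagent: labelled 47-mer dsDNA for strand exchange. Schedule: 30-min compound preincubation and 15-min exchange, both room temperature. Measured by: FRET fluorescence dequenching, excitation 485 nm, emission 520 nm. Read-out: Fluorescence-based percent inhibition, control- and blank-normalised. Benchmarks: plate controls and plate blanks.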
# PMI act hi M6P: activators of human phosphomannose isomerase at near-saturating mannose 6-phosphate; coupled PMI enzyme assay, resazurin fluorescence, 20 min; stronger effect = higher value; 1 = untreated enzyme, 0 = substrate-free blank; activation factor at 20 µM; hit rate 0.34% among 190,000;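 active means activation factor of 2 or more at 20 µM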
#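 Test system: Human PMI in coupled enzyme assay | Input: 15 ng/mL PMI | Medium: HEPES-buffered pH 7.4 with magnesium and detergent | Compound: One concentration, 20 µM, in 1% DMSO | Incubation: Enzyme reaction with compound 20 min at room temperature | Detection: Diaphorase-driven resazurin-to-resorufin fluorescence, excitation 544, emission 590 nm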
# Efa HMGR inh: E. faecalis class II HMG-CoA reductase inhibition; purified E. faecalis HMGR, NADPH absorbance 340 nm kinetic; inhibition, % at 10 µM; hit rate 0.41% among 190,000;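 active means inhibition above a set limit, the median over all tested compounds plus 3 SD, cut at about 9.5% in these data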;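 further: enzyme runs in reverse so mevalonate oxidation gives rising NADPH absorbance; 0% = complete reaction with DMSO and 100% = background rate lacking mevalonate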
# m-calpain inh: inhibitors of pig calpain II; purified calpain II, fluorogenic peptide substrate, 30 min; inhibition, % at 16 µM; hit rate 0.37% among 220,000; AID 1236;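 active means inhibition above about 50%, limit read from the data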
# PMI act: phosphomannose isomerase (human) activation. purified human PMI, coupled resazurin fluorescence, 20 min; stronger effect = higher value; 1 = vehicle control, 0 substrate-free wells. activation factor at 20 µM. hit rate 0.005% among 190,000. P34949;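 active means activation factor of 2 or more at 20 µM, relative to plate controls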
# An asterisk follows results filed as active; i = inactive; . = no result shown.
SMILES,Rad51 HR inh,PMI act hi M6P,Efa HMGR inh,m-calpain inh,PMI act
CC(C)OCCCN1CN(S(=O)(=O)c2ccc(Cl)cc2)c2nc3ccccc3nc21,-9,2*,-5,-20,1.4
COc1cccc(CNc2ccc([N+](=O)[O-])cc2C)c1,-9,0.9,0,46,1
CCC(Sc1ccc2nnc(-c3ccc(F)cc3)n2n1)C(=O)OC (stereo not given),2,1,0,-169,1
N#Cc1c2c(c(-c3ccccc3Cl)[nH]c1=S)CCCC2,-35,2.4*,24*,10,1.6
CCc1ccc2c(c1)C(c1ccc(N3CCOCC3)cc1)=NNC(c1ccncc1)=N2,3,1,-5,-69,0.8
CCc1cc(C(=O)N=Nc2c(O)[nH]c3c(Br)cc(Br)cc23)c2ccccc2n1,.,1,1,-121,0.9
O=C(c1cccc(NS(=O)(=O)c2ccc(F)c(F)c2)c1)N1CCN(Cc2ccccc2)CC1,-9,0.9,1,7,0.9
CC(C)=CCN1CCN(Cc2nc(C(C)C)cs2)CC1CCO (stereo not given),21,0.9,-1,-2,0.9
O=C(CSc1nnc(Cc2ccccc2)o1)N1CCc2ccccc21,85*,1.1,-3,6,1.1
COc1cccc(/C=N/NC(=O)CNC(=O)c2ccc(S(=O)(=O)N3CCCC3)cc2)c1OC,4,1,5,-61,0.9
CC/C(=N/Nc1ccc(Cl)cc1)c1cnnc(SC)n1,2,2.5*,-2,-1,1.8
CCOC(=O)Cn1c(=O)cc(C)c2cccc(C)c21,5,1,-1,73*,1
CCc1ccc(-c2cn3nc(C)c(C)nc3n2)cc1,-3,2.2*,-8,i,1.8
COC(=O)c1ccc(C(NC(=O)OCc2ccccc2)/C(C)=C/[C@@H](C)C(=O)NCc2ccc(-c3ccccc3)cc2)cc1 (stereo not given in full),9,0.9,14*,-21,0.9
O=C(N/N=C/c1ccncc1)c1cccc(NC(=O)c2ccc(Cl)cc2)c1,-7,2.4*,-3,-27,1.6
COc1ccccc1N/N=C/c1c(CO)cnc(C)c1O,-5,2.1*,0,5,1.6
Cc1c(O)ccc(C(=O)CN2C(=O)c3ccccc3C2=O)c1O,-2,0.9,-4,78*,0.8
CC(C)CC(NC(=O)C(COC(C)(C)C)NC(=O)C(Cc1ccc(O)cc1)NC(=O)C(CO)NC(=O)C(Cc1c[nH]c2ccccc12)NC(=O)C(Cc1cnc[nH]1)NC(=O)C1CCC(=O)N1)C(=O)N[C@@H](CCCN=C(N)N)C(=O)N1CCCC1C(=O)NNC(N)=O (stereo not given in full),0,.,.,.,.
CCOC(=O)N1CCC(N2CCN(C3CCCC3)C(CCO)C2)CC1 (stereo not given),.,1,-2,-22,0.9
CC(C)(C)C1CCC(=NNC(=O)C(=O)NCc2cccnc2)CC1 (stereo not given),-1,0.9,-1,-17,1
CCOC(=O)N1CCN(C(=O)c2ccc(NS(C)(=O)=O)cc2)CC1,1,0.9,-1,50*,0.8
Cc1cc(C)cc(C(=O)NC(CC(N)=O)c2ccc(NC3CCCCC3)c([N+](=O)[O-])c2)c1 (stereo not given),4,.,.,-32,.
Cc1cc(-c2ccccc2)c(C#N)c(=S)[nH]1,-5,1,1,18,1
CCOc1ccc(N2C(=O)CC(NCCNc3ccc(C(=O)c4cccs4)cc3)C2=O)cc1 (stereo not given),4,0.9,-1,30,1
Cc1cccc(-c2ncc(CN3CCN(CC(C)C)C(CCO)C3)cn2)c1 (stereo not given),2,1.1,9.6*,17,1
SMILES,Rad51 HR inh,PMI act hi M6P,Efa HMGR inh,m-calpain inh,PMI act
CC(=O)Nc1ccccc1OCC(=O)N(Cc1ccccc1)C(C)C,-9,1,-3,-5,0.9
CCN(CC)C1=C(Cl)C(=O)C(Cl)C12OCCO2 (stereo not given),-1,.,.,17,.
CCN(CC)N=Nc1ccc(S(N)(=O)=O)cc1,6,0.8,10*,-20,0.8
O=S(=O)(Nc1nc(-c2sccc2Cl)cs1)c1cc(Cl)ccc1Cl,1,1.2,3,54*,0.6
NS(=O)(=O)c1ccc(CCNCc2cc(Br)ccc2OCc2ccccc2F)cc1,-16,1,2,53*,1.1
Cc1ccc(-c2nc(NCc3ccco3)c3ccccc3n2)cc1,2,0.9,0,61*,1
CCCOc1nc(C)cc(COC)c1C(N)=O,-1,0.9,-5,-22,1
O=C(NCC1CCCO1)c1ccc(Br)o1 (stereo not given),41*,1,-10,14,1.1
O=S1(=O)[C@H]2C[C@@H]3C=C[C@]2(CN1Cc1ccc(C(F)(F)F)cc1)O3,-3,.,.,-17,.
CCc1cc2c3c(c1)C(C)CC(C)(C)N3C(=O)/C2=C1\SC(=O)NC1=O (stereo not given),6,.,.,57*,.
O=C(CSc1cccc[n+]1[O-])Nc1ccc(N2CCOCC2)cc1,-6,1.1,-5,17,1.3
N#Cc1c(Nc2ccccc2)sc(C(=O)C2CC2)c1N,3,1.1,2,-13,1
Cc1ccc(NC(=O)COC(=O)/C=C/c2ccc(Br)o2)cc1S(=O)(=O)N(C)C,-2,2.2*,-4,-104,1.5
Cc1ccc(C(=O)NC(=S)NCc2cccnc2)cc1C,5,0.9,-1,-4,0.9
CCc1ccc(-c2csc(NC(=O)COC(=O)CCc3nc4ccccc4s3)n2)cc1,-3,1.1,-4,6,1
CSc1ccccc1C(=O)NCC(c1ccco1)N1CCCCC1 (stereo not given),-7,1.1,12*,-10,1.1
CCCCc1c(C)nc2ccc(Br)cc2c1SC(N)N,3,2.2*,-3,-162,1.7
COc1cccc(CNc2ccccc2O)c1OCc1ccccc1F,2,0.6,-2,-10,0.9
Cc1ccc(NC(=O)C2=C(c3ccccc3)S(=O)(=O)CCS2(=O)=O)cc1,9,1.1,2,-10,1.1
COc1ccc(C(=O)N/C(=C\c2cccc([N+](=O)[O-])c2)C(=O)Nc2cccc(C(=O)O)c2)cc1,7,0.9,-5,-40,1
Cc1c(C(=O)NCc2ccccc2)oc2ccc(S(=O)(=O)N3CCCC3)cc12,-3,0.9,-12,-25,0.9
O=C(CCCN1C(=O)c2ccccc2C1=O)N1CCC(c2ccccc2)C1 (stereo not given),-3,0.9,-2,51*,1
CC(C)N(Cc1ccccc1)CC(O)COc1ccc(S(=O)(=O)N2CCOCC2)cc1Cl (stereo not given),2,1.1,-5,17,1.1
CC(Sc1nc(-c2ccco2)nc2c1c(=O)n(C)c(=O)n2C)C(=O)O (stereo not given),.,.,.,-14,.
CC(C)Sc1nc2c([nH]c3ccccc32)c(=O)n1C,7,1.1,-1,82*,1.1
O=C(N/N=C1\CCCc2ccccc21)c1cccc([N+](=O)[O-])c1,.,1.1,-5,1,1
CCOC(=O)C1CCCN(C(=O)CSc2ccc(NC(C)=O)cc2)C1 (stereo not given),10,0.9,-1,63*,0.9
